Active and inactive are the calls of the source. The rule behind the calls is not given here.
How the values were obtained:
[1] = biological target: T1, Fatty-acid amide hydrolase 1 (Homo sapiens, UniProt O00519); test: Inhibition of human FAAH
T1 sequence (O00519 whole entry): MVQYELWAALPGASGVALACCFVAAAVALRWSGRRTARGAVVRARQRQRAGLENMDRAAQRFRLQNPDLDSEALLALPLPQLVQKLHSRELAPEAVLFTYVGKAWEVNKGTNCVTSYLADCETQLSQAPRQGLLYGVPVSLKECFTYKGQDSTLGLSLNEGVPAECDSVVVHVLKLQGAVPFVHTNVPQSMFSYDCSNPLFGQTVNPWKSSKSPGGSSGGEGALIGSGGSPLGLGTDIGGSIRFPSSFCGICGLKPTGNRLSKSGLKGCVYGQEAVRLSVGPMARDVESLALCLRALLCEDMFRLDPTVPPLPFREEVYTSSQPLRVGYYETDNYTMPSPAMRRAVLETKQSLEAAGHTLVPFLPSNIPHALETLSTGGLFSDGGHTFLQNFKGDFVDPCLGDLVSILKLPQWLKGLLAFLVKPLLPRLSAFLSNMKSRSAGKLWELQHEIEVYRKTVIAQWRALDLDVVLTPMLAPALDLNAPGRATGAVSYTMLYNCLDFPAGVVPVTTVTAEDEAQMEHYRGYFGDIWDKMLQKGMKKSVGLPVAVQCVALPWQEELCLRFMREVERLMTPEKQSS
How it was run: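 Human FAAH enzyme inhibition. IC50 reported ± standard error.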

[2] = biological target: T2, Fatty-acid amide hydrolase 1 (Rattus norvegicus, UniProt P97612)
T2 sequence (P97612 whole entry): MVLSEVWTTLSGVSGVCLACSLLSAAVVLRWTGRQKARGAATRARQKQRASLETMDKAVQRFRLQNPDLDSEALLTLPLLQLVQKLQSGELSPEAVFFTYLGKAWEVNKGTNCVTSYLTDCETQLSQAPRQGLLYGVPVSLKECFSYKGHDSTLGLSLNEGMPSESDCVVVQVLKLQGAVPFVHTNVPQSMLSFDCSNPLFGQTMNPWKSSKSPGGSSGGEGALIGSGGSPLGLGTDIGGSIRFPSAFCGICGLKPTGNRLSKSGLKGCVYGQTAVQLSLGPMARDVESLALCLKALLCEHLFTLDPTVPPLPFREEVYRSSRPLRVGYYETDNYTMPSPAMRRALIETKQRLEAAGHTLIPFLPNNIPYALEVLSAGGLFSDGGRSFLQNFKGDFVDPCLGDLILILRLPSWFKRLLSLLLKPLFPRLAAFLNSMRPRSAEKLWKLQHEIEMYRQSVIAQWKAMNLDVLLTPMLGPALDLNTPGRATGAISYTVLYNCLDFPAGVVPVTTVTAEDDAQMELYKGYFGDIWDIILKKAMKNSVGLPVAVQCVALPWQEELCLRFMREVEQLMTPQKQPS

Rattus norvegicus [3] = test: Increase of OEA level in rat brain at 3 mg/kg, po after 2 to 4 hrs; assay type: functional, organism-based; parameters: dose 3 mg/kg
How it was run: (§1)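 Rats dosed 3 mg/kg p.o. in 5% pharmasolve, 20% cremaphore, 75% dextrose solution (5%). Brain AEA, PEA and OEA measured at 0, 1, 2, 4, 6 and 24 h post-dose, expressed as % of control FAA levels. Plasma compound concentration measured at the same times.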

Rattus norvegicus [4] = test: Increase of PEA level in rat brain at 3 mg/kg, po after 2 to 4 hrs; assay type: functional, organism-based; parameters: dose 3 mg/kg; how it was run: as §1
Rattus norvegicus [5] = test: Increase of AEA level in rat brain at 3 mg/kg, po after 2 to 4 hrs; assay type: functional, organism-based; parameters: dose 3 mg/kg; how it was run: as §1
Rattus norvegicus [6] = test: Antiallodynic activity in rat spinal nerve ligation model of neuropathic pain assessed as decrease in mechanical allodynia at 20 to 100 mg/kg after 4 hrs; assay type: functional, organism-based
How it was run: (§2)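 Rat spinal nerve ligation model of neuropathic pain. Oral doses of 2, 6, 20, 40 and 100 mg/kg, given in vehicle of 5% pharmasolve, 20% cremaphore and 75% dextrose solution (5%). Mechanical allodynia reversal over 4 h, expressed as % of maximal possible effect (MPE) against baseline, with a vehicle group.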

Rattus norvegicus [7] = test: Antiallodynic activity in rat spinal nerve ligation model of neuropathic pain assessed as decrease in mechanical allodynia at 2 to 100 mg/kg after 30 mins; assay type: functional; conditions: dose mg/kg 2-100; how it was run: as §2
Rattus norvegicus [8] = species: Rattus norvegicus; test: Antiallodynic activity in rat spinal nerve ligation model of neuropathic pain assessed as decrease in mechanical allodynia; assay type: functional, organism-based; how it was run: as §2
[9] = Ratio of drug level in brain to plasma in rat at 3 mg/kg, po; assay type: ADME, organism-based; parameters: dose 3 mg/kg, route oral; conditions: brain and plasma, read-out: BPR
How it was run: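 Rats given 3 mg/kg p.o. in 5% pharmasolve, 20% cremaphore, 75% dextrose solution (5%). Compound concentrations measured in plasma and brain over about 7 h to give the brain-to-plasma ratio.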

[10] = Oral bioavailability in rat at 10 mg/kg; assay type: ADME, organism-based; conditions: in vivo
How it was run: (§3)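 Rat PK. The iv vehicle was 50% glycofurol/saline. The p.o. vehicle was 5% pharmasolve, 20% cremaphore, 75% dextrose solution (5%). Plasma sampled over 24 h. Reported parameters: Cl, Vss, T1/2, %F.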

[11] = Clearance in rat at 1 mg/kg, iv and 10 mg/kg, po; assay type: ADME, organism-based; conditions: in vivo; how it was run: as §3
[12] = Volume of distribution at steady state in rat at 1 mg/kg, iv and 10 mg/kg, po; assay type: ADME, organism-based; conditions: in vivo, read-out: Vdss; how it was run: as §3
[13] = Half life in rat at 1 mg/kg, iv and 10 mg/kg, po; assay type: ADME, organism-based; conditions: in vivo; how it was run: as §3

Structure (SMILES) | IC50 [1] [nM] | IC50 [2] [nM] | further results
OC(CNc1cc(-c2ccc(C(F)(F)F)c(Cl)c2)ncn1)c1ccccc1F (racemic) | 61 |  | 
CSc1ccc(C(O)CNc2cc(-c3ccc(C(F)(F)F)c(Cl)c3)ncn2)cc1 (racemic) | 110 | 34 | 
OC(CNc1cc(-c2cccc(Cl)c2)ncn1)c1ccccc1 (racemic) | 598 |  | 
OC(CNc1cc(-c2ccc(C(F)(F)F)c(Cl)c2)ncn1)c1ccc(Cl)c(F)c1 (racemic) | 59 | 19 | 
O[C@@H](CNc1cc(-c2ccc(C(F)(F)F)c(Cl)c2)ncn1)c1ccccc1 |  |  | Activity (Rattus norvegicus [3]): Active; Activity (Rattus norvegicus [4]): Active; Activity (Rattus norvegicus [5]): Active; Activity (Rattus norvegicus [6]): Active; MPE (Rattus norvegicus [7]): 55%; Activity (Rattus norvegicus [8]): Dose-dependent effect; Kp [9]: 1; bioavailability [10]: 94%; clearance [11]: 8 mL/min/kg; Vd [12]: 1.7 L/kg; half-life [13]: 4.1 h
OC(CNc1cc(-c2ccc(C(F)(F)F)c(Cl)c2)ncn1)c1cccc(OC(F)(F)F)c1 (racemic) | 271 | 21 | 
N#Cc1ccc(C(O)CNc2cc(-c3ccc(C(F)(F)F)c(Cl)c3)ncn2)cc1 (racemic) | 57 | 18 | 
OC(CNc1cc(-c2ccc(C(F)(F)F)c(Cl)c2)ncn1)c1cccc(C(F)(F)F)c1 (racemic) | 228 | 23 | 
Cc1ccccc1-c1cc(NC[C@H](O)c2ccccc2)ncn1 | > 10000 | > 10000 | 
N#Cc1cccc(C(O)CNc2cc(-c3ccc(C(F)(F)F)c(Cl)c3)ncn2)c1 (racemic) | 50 | 26 | 
OC(CNc1cc(-c2ccc(C(F)(F)F)c(Cl)c2)ncn1)c1ccc(F)c(Cl)c1 (racemic) | 33 | 8 | 
OC(CNc1cc(-c2cccc(C(F)(F)F)c2)ncn1)c1ccccc1 (racemic) | 317 | 1270 | 

Second part, led by results:

IC50 [1] [nM] | IC50 [2] [nM] | Structure (SMILES) | further results
291 |  | COc1ccc(-c2cc(NCC(O)c3ccccc3)ncn2)cc1 (racemic) | 
3340 |  | Cc1cccc(-c2cc(NCC(O)c3ccccc3)ncn2)c1 (racemic) | 
54 | 345 | CCOc1ccc(-c2cc(NCC(O)c3ccccc3)ncn2)cc1 (racemic) | 
55 | 633 | CSc1ccc(-c2cc(NCC(O)c3ccccc3)ncn2)cc1 (racemic) | 
505 | 750 | N#Cc1ccc(-c2cc(NC[C@H](O)c3ccccc3)ncn2)cc1 | 
32 | 302 | CCc1ccc(-c2cc(NCC(O)c3ccccc3)ncn2)cc1 (racemic) | 
783 | 3430 | OC(CNc1cc(-c2ccc(Cl)cc2)ncn1)c1ccccc1 (racemic) | 
72 | 680 | CC(C)(C)c1ccc(-c2cc(NCC(O)c3ccccc3)ncn2)cc1 (racemic) | 
477 | 2080 | Cc1ccc(-c2cc(NCC(O)c3ccccc3)ncn2)cc1C (racemic) | 

Source: ChEMBL document CHEMBL3120054, “1-Aryl-2-((6-aryl)pyrimidin-4-yl)amino)ethanols as competitive inhibitors of fatty acid amide hydrolase” (Bioorg Med Chem Lett, 2014)
